ChEMBL document CHEMBL5620421, “2,6-Disubstituted 7-(naphthalen-2-ylmethyl)-7H-purines as a new class of potent antitubercular agents inhibiting DprE1” (Eur J Med Chem, 2023)
In brackets after ≈: the same amount, converted by molar mass. Activity calls are given as the source filed them. No cut-off for these calls is given here.

Assays:
[1] = tested on: Mycobacterium tuberculosis; experiment: Antitubercular activity against Mycobacterium tuberculosis CNCTC My 331/88 (H37Rv) assessed as inhibition of bacterial growth measured after 14 days of incubation by Sulas semisynthetic medium based assay; type: functional; settings: 336 h, time 14 day
Outline: (§1)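 Micromethod MIC in Sula's semisynthetic medium. MIC is the lowest concentration inhibiting >99% of the mycobacterial population. Isoniazid was the standard drug.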

[2] = tested on: Mycobacterium tuberculosis; experiment: Antitubercular activity against Mycobacterium tuberculosis CNCTC My 331/88 (H37Rv) assessed as inhibition of bacterial growth measured after 21 days of incubation by Sulas semisynthetic medium based assay; type: functional; settings: 504 h, time 21 day; outline: as §1
[3] = tested on: Mycobacterium avium; experiment: Antitubercular activity against Mycobacterium avium CNCTC My 330/88 assessed as inhibition of bacterial growth measured after 14 days of incubation by Sulas semisynthetic medium based assay; type: functional; settings: CNCTC My 330/88, 336 h, time 14 day
Outline: (§2)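 M. avium was tested by the micromethod in Sula's semisynthetic medium. Compounds in DMSO at 1000 to 0.5 μmol/L. Incubation at 37 °C, read at 14 and 21 days. MIC is the lowest concentration giving >99% growth inhibition.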

[4] = tested on: Mycobacterium avium; experiment: Antitubercular activity against Mycobacterium avium CNCTC My 330/88 assessed as inhibition of bacterial growth measured after 21 days of incubation by Sulas semisynthetic medium based assay; type: functional; settings: CNCTC My 330/88, 504 h, time 21 day; outline: as §2
[5] = tested on: Mycobacterium kansasii; experiment: Antitubercular activity against Mycobacterium kansasii CNCTC My 235/80 assessed as inhibition of bacterial growth measured after 14 days of incubation by Sulas semisynthetic medium based assay; type: functional; settings: CNCTC My 235/80, 336 h, time 14 day
Outline: (§3)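 Micromethod in Sula's semisynthetic medium. MIC is the lowest concentration inhibiting >99% of the mycobacterial population. Isoniazid was the standard.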

[6] = tested on: Mycobacterium kansasii; experiment: Antitubercular activity against Mycobacterium kansasii CNCTC My 235/80 assessed as inhibition of bacterial growth measured after 21 days of incubation by Sulas semisynthetic medium based assay; type: functional; settings: CNCTC My 235/80, 504 h, time 21 day; outline: as §3
[7] = tested on: Mycobacterium tuberculosis; experiment: Antimycobacterial activity against MDR clinical isolate Mycobacterium tuberculosis PRAHA 1 assessed as inhibition of mycobacterial growth measured after 14 to 21 days of incubation by Sulas semisynthetic medium based assay; type: functional; settings: time 14-21 day
Outline: (§4)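 Clinical MDR/XDR M. tuberculosis isolates were tested by the Sula's semisynthetic medium micromethod. Compounds in DMSO at 1000 to 0.5 μmol/L, in twofold-type steps. Incubation at 37 °C, read at 14 and 21 days. MIC99 is the lowest concentration inhibiting >99% of growth. Drug resistance or susceptibility of each isolate is to amikacin, clofazimine, gentamicin, ofloxacin, streptomycin and the others listed.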

[8] = tested on: Mycobacterium tuberculosis; experiment: Antimycobacterial activity against MDR clinical isolate Mycobacterium tuberculosis PRAHA 4 assessed as inhibition of mycobacterial growth measured after 14 to 21 days of incubation by Sulas semisynthetic medium based assay; type: functional; settings: time 14-21 day; outline: as §4
[9] = tested on: Mycobacterium tuberculosis; experiment: Antimycobacterial activity against MDR clinical isolate Mycobacterium tuberculosis 9449/2007 assessed as inhibition of mycobacterial growth measured after 14 to 21 days of incubation by Sulas semisynthetic medium based assay; type: functional; settings: time 14-21 day; outline: as §4
[10] = tested on: Mycobacterium tuberculosis; experiment: Antimycobacterial activity against XDR clinical isolate Mycobacterium tuberculosis 234/2005 assessed as inhibition of mycobacterial growth measured after 14 to 21 days of incubation by Sulas semisynthetic medium based assay; type: functional; settings: time 14-21 day; outline: as §4
[11] = tested on: Mycobacterium tuberculosis; experiment: Antimycobacterial activity against XDR clinical isolate Mycobacterium tuberculosis 7357/1998 assessed as inhibition of mycobacterial growth measured after 14 to 21 days of incubation by Sulas semisynthetic medium based assay; type: functional; settings: time 14-21 day; outline: as §4
[12] = tested on: HepG2; experiment: Cytotoxicity against human HepG2 cells incubated for 24 hrs by MTT assay; type: functional, cell-based; settings: HepG2, 24 h
Outline: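 HepG2 cells in DMEM with 10% FBS, seeded at 15 × 10³ cells/well and attached overnight. Exposed for 24 h to serial dilutions prepared from DMSO stocks, final DMSO ≤1%. Then given fresh medium with 0.5 mg/mL MTT for 1 h at 37 °C. Formazan dissolved in DMSO and read at 570 nm. IC50 from 4-parameter nonlinear regression; three independent experiments in triplicate, mean ± SD.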

[13] = tested on: HepG2; experiment: Cytotoxicity against human HepG2 cells assessed as cell viability at 50 uM incubated for 72 hrs by MTT spectrophotometric analysis relative to control; type: functional; settings: read-out: Activity
Outline: (§5)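 HepG2 or rat H9c2 cells in DMEM with FBS, seeded at 10,000 cells/well. Treated 24 h later for 72 h, with 0.1% DMSO vehicle and 1% Triton X-100 as controls. MTT added (3 mg/mL solution) for 2 h at 37 °C, then cells lysed in isopropanol/0.1 M HCl/5% Triton X-100. Read at 570 nm minus 690 nm. Viability expressed as % of vehicle; IC50 derived where reached. At least four independent experiments.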

[14] = tested on: HepG2; experiment: Cytotoxicity against human HepG2 cells assessed as cell viability incubated for 72 hrs by MTT spectrophotometric analysis; type: functional, cell-based; settings: HepG2, 72 h; outline: as §5
[15] = tested on: H9c2; experiment: Cytotoxicity against rat H9c2 cells assessed as cell viability at 50 uM incubated for 72 hrs by MTT spectrophotometric analysis relative to control; type: functional; settings: read-out: Activity; outline: as §5
[16] = tested on: H9c2; experiment: Cytotoxicity against rat H9c2 cells assessed as cell viability incubated for 72 hrs by MTT spectrophotometric analysis; type: functional, cell-based; settings: H9c2, 72 h; outline: as §5
[17] = Half life in human liver microsomes at 3 uM incubated for 5 to 45 min in presence of NADPH by LC-MS analysis; type: ADME, Microsome; settings: time 5-45 min
[18] = Intrinsic clearance in human liver microsomes at 3 uM incubated for 5 to 45 min in presence of NADPH by LC-MS analysis; type: ADME, Microsome; settings: time 5-45 min, read-out: CLH
[19] = Stability in human plasma assessed as compound remaining at 1 uM incubated for 15 to 120 mins by LC-MS analysis; type: ADME, cell-free; settings: time 15-120 min, read-out: Stability
Outline: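 Stopped with acetonitrile containing internal standard and centrifuged at 12,000 rpm for 5 min at 4 °C. Supernatant analysed by LC-MS in positive mode. % remaining taken from compound/IS peak-area ratios at 120 versus 0 min.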

[20] = tested on: Enterococcus faecium; experiment: Antibacterial activity against vancomycin-resistant Enterococcus faecium assessed as inhibition of bacterial growth incubated for 24 to 48 hrs by microdilution broth method; type: functional, organism-based; settings: time 24-48 hrs
Outline: (§6)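 Clinical isolates, stored at −70 °C, were passaged twice on Mueller-Hinton agar. Broth microdilution in Mueller-Hinton broth, pH 7.4, with twofold serial dilutions. DMSO was at most 1% final. Inoculum 1.5 × 10⁸ CFU/mL suspension. MIC is 95% growth inhibition, read after 24 and 48 h at 36 °C.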

[21] = tested on: Klebsiella pneumoniae; experiment: Antibacterial activity against ESBL positive Klebsiella pneumoniae C1914 assessed as inhibition of bacterial growth incubated for 24 to 48 hrs by microdilution broth method; type: functional, organism-based; settings: time 24-48 hrs
Outline: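 Clinical isolates kept at –70 °C and subcultured twice on Mueller-Hinton agar, using the second subculture. Broth microdilution in Mueller-Hinton broth at pH 7.4 with two-fold serial compound dilutions and DMSO ≤1% final. Inoculum was 10 μL of a 1.5 × 10⁸ CFU/mL suspension. Incubated at 36 °C ± 1 °C and read at 24 h and 48 h. MIC taken as 95% growth inhibition.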

[22] = tested on: Pseudomonas aeruginosa; experiment: Antibacterial activity against multidrug-resistant Pseudomonas aeruginosa A1245 assessed as inhibition of bacterial growth incubated for 24 to 48 hrs by microdilution broth method; type: functional, organism-based; settings: time 24-48 hrs; outline: as §6

SMILES	MIC99 [1]	MIC99 [2]	MIC99 [3]	MIC99 [4]	MIC99 [5]	MIC99 [6]	MIC99 [7]	MIC99 [8]	MIC99 [9]	MIC99 [10]	MIC99 [11]	IC50 [12]	viability at 50 µM [13]	IC50 [14]	viability at 50 µM [15]	IC50 [16]	half-life at 3 µM [17]	Activity [20]	Activity [21]	Activity [22]	other results
O=c1[nH]c(N2CCSCC2)nc2ncn(Cc3ccc4ccccc4c3)c12	2 µM (≈ 0.755 µg/mL)	4 µM (≈ 1.51 µg/mL)	> 500 µM	> 500 µM	64 µM (≈ 24.2 µg/mL)	125 µM (≈ 47.2 µg/mL)	16 µM (≈ 6.04 µg/mL)	8 µM (≈ 3.02 µg/mL)	8 µM (≈ 3.02 µg/mL)	16 µM (≈ 6.04 µg/mL)	16 µM (≈ 6.04 µg/mL)	> 32 µM	72.9%	> 50 µM	97.1%	> 50 µM	10.9 min	inactive	inactive	inactive	microsomal CLint at 3 µM [18]: 127 µL/min/mg; remaining at 1 µM [19]: 98.2%
O=c1[nH]c(N2CCOCC2)nc2ncn(Cc3ccc4ccccc4c3)c12	4 µM (≈ 1.45 µg/mL)	4 µM (≈ 1.45 µg/mL)	> 500 µM	> 500 µM	64 µM (≈ 23.1 µg/mL)	125 µM (≈ 45.2 µg/mL)	32 µM (≈ 11.6 µg/mL)	16 µM (≈ 5.78 µg/mL)	32 µM (≈ 11.6 µg/mL)	32 µM (≈ 11.6 µg/mL)	64 µM (≈ 23.1 µg/mL)	> 125 µM	60.5%	59 µM	86%	> 50 µM	110 min	inactive	inactive	inactive	microsomal CLint at 3 µM [18]: 12.6 µL/min/mg; remaining at 1 µM [19]: 96.6%
O=c1[nH]c(N2CCCCC2)nc2ncn(Cc3ccc4ccccc4c3)c12	2 µM (≈ 0.719 µg/mL)	4 µM (≈ 1.44 µg/mL)	> 500 µM	> 500 µM	> 500 µM	> 500 µM	16 µM (≈ 5.75 µg/mL)	8 µM (≈ 2.88 µg/mL)	8 µM (≈ 2.88 µg/mL)	16 µM (≈ 5.75 µg/mL)	16 µM (≈ 5.75 µg/mL)	87.2 µM	42.2%	54.8 µM	79.4%	> 50 µM	17.8 min	inactive	inactive	inactive	microsomal CLint at 3 µM [18]: 77.9 µL/min/mg; remaining at 1 µM [19]: 96.7%
COc1nc(N2CCOCC2)nc2ncn(Cc3ccc4ccccc4c3)c12	2 µM (≈ 0.751 µg/mL)	4 µM (≈ 1.5 µg/mL)	250 µM (≈ 93.9 µg/mL)	500 µM (≈ 188 µg/mL)	32 µM (≈ 12 µg/mL)	64 µM (≈ 24 µg/mL)	16 µM (≈ 6.01 µg/mL)	8 µM (≈ 3 µg/mL)	8 µM (≈ 3 µg/mL)	16 µM (≈ 6.01 µg/mL)	16 µM (≈ 6.01 µg/mL)	64.3 µM	66.4%	> 50 µM	92.6%	> 50 µM		inactive	inactive	inactive	
